Data as given in ChEMBL document CHEMBL1124160, “Synthetic aci-reductones: 3,4-dihydroxy-2H-1-benzopyran-2-ones and their cis- and trans-4a,5,6,7,8,8a-hexahydro diastereomers. Antiaggregatory, antilipidemic, and redox properties compared to those of the 4-substituted 2-hydroxytetronic acids” (J Med Chem, 1988).

What was measured:
Format in all cases: functional, organism-based
[1] = organism: Homo sapiens; experiment: Inhibition of U-46,619 induced human platelet aggregation
Procedure, shortened: (§1)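 Human platelet-rich plasma from drug-free volunteers (no medication ≥10 days). Compounds prepared fresh in N2-deoxygenated 10 mM sodium phosphate/0.9% NaCl pH 7.4 (one in DMSO, final 0.14%), added 1 min before inducer: ADP 1–5 μM, AA 0.2–1 mM or U46619 0.3–0.5 μM. Turbidometric aggregometry; IC50 from light-transmittance amplitude at 6 min (ADP, secondary wave) or 4 min (AA, U46619); mean ± SEM over donors.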

[2] = organism: Homo sapiens; experiment: Inhibition of U-46,619 induced serotonin secretion
Procedure, shortened: (§2)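 Platelets in human platelet-rich plasma prelabeled with [14C]serotonin; dense-granule secretion read as released radioactivity. Compounds in deoxygenated 10 mM sodium phosphate/0.9% NaCl pH 7.4, given 1 min before ADP (1–5 μM), AA (0.2–1 mM) or U46619 (0.3–0.5 μM). Top drug levels 4000–5000 μM; mean ± SEM across donors.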

[3] = organism: Homo sapiens; experiment: Inhibition of adenosine diphosphate (ADP) induced human platelet aggregation; procedure, shortened: as §1
[4] = organism: Homo sapiens; experiment: Inhibition of adenosine diphosphate (ADP) induced serotonin secretion; procedure, shortened: as §2
[5] = organism: Homo sapiens; experiment: Inhibition of arachidonic acid (AA) induced human platelet aggregation; procedure, shortened: as §1
[6] = organism: Homo sapiens; experiment: Inhibition of arachidonic acid (AA) induced serotonin secretion; procedure, shortened: as §2
[7] = organism: Homo sapiens; experiment: Inhibition of U-46,619 induced serotonin secretion; c=No response; procedure, shortened: as §2

Compound	IC50 [1]	IC50 [2]	IC50 [3]	IC50 [4]	IC50 [5]	IC50 [6]	IC50 [7]
O=c1c(O)c(O)oc2ccc(O)cc12	> 4000 µM	> 4000 µM	1420 µM	1520 µM	3510 µM	3410 µM	–
O=C1C(O)=C(O)OC1c1ccc(Cl)cc1 (configuration not stated)	> 4000 µM	> 4000 µM	1090 µM	1210 µM	> 4000 µM	> 4000 µM	–
O=C1C(O)=C(O)OC12CCCC2	> 4000 µM	> 4000 µM	> 4000 µM	> 4000 µM	> 4000 µM	> 4000 µM	–
O=C1C(O)=C(O)OC12CCCCC2	> 4000 µM	> 4000 µM	> 3300 µM	> 3000 µM	> 4000 µM	> 4000 µM	–
O=c1c(O)c(O)oc2cc3c(cc12)OCO3	1110 µM	744 µM	426 µM	389 µM	3980 µM	1550 µM	–
O=C1C(O)=C(O)OC2CCCCC12 (configuration not stated)	> 4000 µM	> 4000 µM	447 µM	406 µM	> 4000 µM	> 4000 µM	–
O=c1c(O)c(O)oc2ccccc12	3410 µM	3980 µM	531 µM	472 µM	561 µM	925 µM	–
O=c1c(O)c(O)oc2ccc(-c3ccccc3)cc12	422 µM	345 µM	522 µM	450 µM	253 µM	407 µM	–
CC(C)(C)c1cc2oc(O)c(O)c(=O)c2cc1O	> 4000 µM	> 4000 µM	1640 µM	2180 µM	> 4000 µM	> 4000 µM	–
O=c1c(O)c(O)oc2ccc(Cl)cc12	1400 µM	–	498 µM	513 µM	780 µM	1130 µM	–
O=C1C(O)=C(O)OC2CCCC[C@H]12 (some centres not stated)	3090 µM	–	481 µM	492 µM	> 4000 µM	> 4000 µM	Not Active
CC(=O)Oc1ccccc1C(=O)O [ASPIRIN]	–	–	59 µM	50 µM	89 µM	95 µM	–
CC(C)(Oc1ccc(Cl)cc1)C(=O)O [CLOFIBRIC ACID]	> 4000 µM	3080 µM	–	–	> 3200 µM	> 3500 µM	–
COc1ccc2c(c1)c(CC(=O)O)c(C)n2C(=O)c1ccc(Cl)cc1 [INDOMETHACIN]	–	–	0.8 µM	0.7 µM	1 µM	1 µM	–
